Source: ChEMBL document CHEMBL4043300, “2 H-1,2,3-Triazole-Based Dipeptidyl Nitriles: Potent, Selective, and Trypanocidal Rhodesain Inhibitors by Structure-Based Design” (J Med Chem, 2018)
Values after ≈ are worked out from the molar mass of the structure shown.

Tested on: not listed separately
Experiment: Octanol-water intrinsic distribution co-efficient, log D of the compound at 100 uM at pH 7.4 after 16 to 22 hrs by CAMDIS assay
Format: physicochemical
Conditions: not given
How it was run: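 Octanol/aqueous buffer (pH 7.4) intrinsic distribution coefficient measured in the CAMDIS carrier-mediated distribution system.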

| SMILES | logD at 100 µM |
| --- | --- |
| Cn1ncc(C(=O)N[C@@H](Cc2ccc(OC(F)(F)F)c(Cl)c2)C(=O)NC2(C#N)CC2)n1 | 3.09 |
| CC(C)(C)n1ncc(C(=O)N[C@@H](Cc2ccc(OC(F)(F)F)c(Cl)c2)C(=O)NC2(C#N)CC2)n1 | 4.87 |

Tested on: not listed separately
Experiment: Solubility of the compound at pH 6.5 by LYSA
Format: physicochemical
Conditions: buffer
How it was run: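 Lyophilization solubility assay at pH 6.5.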

| SMILES | solubility |
| --- | --- |
| Cn1ncc(C(=O)N[C@@H](Cc2ccc(OC(F)(F)F)c(Cl)c2)C(=O)NC2(C#N)CC2)n1 | 53 µg/mL (≈ 116 µM) |
| CC(C)(C)n1ncc(C(=O)N[C@@H](Cc2ccc(OC(F)(F)F)c(Cl)c2)C(=O)NC2(C#N)CC2)n1 | 0.9 µg/mL (≈ 1.8 µM) |

Target: Rhodesain (Trypanosoma brucei rhodesiense, UniProt Q95PM0)
Experiment: Inhibition of Trypanosoma brucei rhodesiense rhodesain using Cbz-Phe-Arg-AMC as substrate by fluorimetric method
Conditions: not given
How it was run: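 Fluorescence-based assay run at 25 °C in 50 mM sodium acetate pH 5.5 with 5 mM EDTA, 200 mM NaCl and 0.005% Brij35. IC50 values were converted to Ki with the Cheng-Prusoff equation. Values are the average of two measurements, each done in duplicate.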

Rhodesain, sequence (Q95PM0 whole entry): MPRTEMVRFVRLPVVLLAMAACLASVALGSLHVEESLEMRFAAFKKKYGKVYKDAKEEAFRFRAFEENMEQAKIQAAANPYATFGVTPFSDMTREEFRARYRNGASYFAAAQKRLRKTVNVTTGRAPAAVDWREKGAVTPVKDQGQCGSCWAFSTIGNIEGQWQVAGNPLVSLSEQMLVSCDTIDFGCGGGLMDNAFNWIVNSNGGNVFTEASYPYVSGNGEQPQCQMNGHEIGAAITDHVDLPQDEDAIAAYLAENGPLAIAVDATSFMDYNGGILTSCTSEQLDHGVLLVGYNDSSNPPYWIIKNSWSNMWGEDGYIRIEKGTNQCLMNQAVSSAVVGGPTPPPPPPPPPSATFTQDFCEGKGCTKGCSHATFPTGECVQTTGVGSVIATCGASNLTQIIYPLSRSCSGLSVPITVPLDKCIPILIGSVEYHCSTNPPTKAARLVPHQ

| SMILES | Ki |
| --- | --- |
| Cn1ncc(C(=O)N[C@@H](Cc2ccc(OC(F)(F)F)c(Cl)c2)C(=O)NC2(C#N)CC2)n1 | 0.023 µM |
| CC(C)(C)n1ncc(C(=O)N[C@@H](Cc2ccc(OC(F)(F)F)c(Cl)c2)C(=O)NC2(C#N)CC2)n1 | 0.031 µM |

Target: Procathepsin L (Homo sapiens, UniProt P07711)
Experiment: Inhibition of human CatL using Cbz-Phe-Arg-AMC as substrate measured over 30 mins by fluorimetric method
Conditions: not given
How it was run: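 Human cathepsin L in a fluorimetric assay in 50 mM Tris pH 6.5, 5 mM EDTA, 200 mM NaCl, 0.005% Brij35 at 25 °C. Ki was calculated from IC50 by Cheng-Prusoff. Value is the average of two measurements, each in duplicate.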

Procathepsin L, sequence (P07711 whole entry): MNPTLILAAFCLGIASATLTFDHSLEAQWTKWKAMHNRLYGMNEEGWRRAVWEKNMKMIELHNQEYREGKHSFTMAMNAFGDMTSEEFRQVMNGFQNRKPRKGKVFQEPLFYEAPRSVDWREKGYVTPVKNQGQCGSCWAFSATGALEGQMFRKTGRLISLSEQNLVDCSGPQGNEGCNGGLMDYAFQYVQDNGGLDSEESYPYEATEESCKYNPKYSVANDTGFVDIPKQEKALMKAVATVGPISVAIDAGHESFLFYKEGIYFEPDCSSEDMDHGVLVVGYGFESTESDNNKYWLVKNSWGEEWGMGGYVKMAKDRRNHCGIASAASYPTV

| SMILES | Ki |
| --- | --- |
| Cn1ncc(C(=O)N[C@@H](Cc2ccc(OC(F)(F)F)c(Cl)c2)C(=O)NC2(C#N)CC2)n1 | 0.015 µM |
| CC(C)(C)n1ncc(C(=O)N[C@@H](Cc2ccc(OC(F)(F)F)c(Cl)c2)C(=O)NC2(C#N)CC2)n1 | 0.008 µM |

Tested on: not listed separately
Experiment: Selectivity index, ratio of Ki for human CatL to Ki for Trypanosoma brucei rhodesiense rhodesain
Conditions: not given
How it was run: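 Ki(hCatL)/Ki(RD). Fluorimetric assays at 25 °C: RD in 50 mM sodium acetate pH 5.5; hCatL in 50 mM Tris pH 6.5; both buffers with 5 mM EDTA, 200 mM NaCl, 0.005% Brij35. Ki derived from IC50 by Cheng-Prusoff. Each value is the mean of two measurements, each done in duplicate.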

| SMILES | Ratio Ki |
| --- | --- |
| Cn1ncc(C(=O)N[C@@H](Cc2ccc(OC(F)(F)F)c(Cl)c2)C(=O)NC2(C#N)CC2)n1 | 0.7 |
| CC(C)(C)n1ncc(C(=O)N[C@@H](Cc2ccc(OC(F)(F)F)c(Cl)c2)C(=O)NC2(C#N)CC2)n1 | 0.3 |

Tested on: Trypanosoma brucei rhodesiense
Experiment: Antitrypanosomal activity against bloodstream form of Trypanosoma brucei rhodesiense STIB 900 assessed as parasite growth inhibition after 72 hrs by Alamar blue assay
Format: functional
Conditions: STIB 900, 72 h
How it was run: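 Standard 72 h growth-inhibition assay with STIB 900 bloodstream trypomastigotes and Alamar Blue read-out. Value is the mean of at least 2 measurements.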

| SMILES | IC50 |
| --- | --- |
| Cn1ncc(C(=O)N[C@@H](Cc2ccc(OC(F)(F)F)c(Cl)c2)C(=O)NC2(C#N)CC2)n1 | 0.04 µM |
| CC(C)(C)n1ncc(C(=O)N[C@@H](Cc2ccc(OC(F)(F)F)c(Cl)c2)C(=O)NC2(C#N)CC2)n1 | 0.004 µM |

Tested on: L6
Experiment: Cytotoxicity against rat L6 cells after 72 hrs by Alamar blue assay
Format: cell-based
Conditions: L6, 72 h
How it was run: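 Rat skeletal myoblast L6 cells in an Alamar Blue growth-inhibition assay. Value is the mean of at least 2 measurements.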

| SMILES | IC50 |
| --- | --- |
| Cn1ncc(C(=O)N[C@@H](Cc2ccc(OC(F)(F)F)c(Cl)c2)C(=O)NC2(C#N)CC2)n1 | > 10 µM |
| CC(C)(C)n1ncc(C(=O)N[C@@H](Cc2ccc(OC(F)(F)F)c(Cl)c2)C(=O)NC2(C#N)CC2)n1 | 7.63 µM |

Tested on: not listed separately
Experiment: Intrinsic clearance in human liver microsomes at 2 uM after 30 mins in presence of NADPH by LC-MS/MS method
Format: ADME, microsome
Conditions: read-out: CLH

| SMILES | microsomal CLint at 2 µM |
| --- | --- |
| Cn1ncc(C(=O)N[C@@H](Cc2ccc(OC(F)(F)F)c(Cl)c2)C(=O)NC2(C#N)CC2)n1 | < 10 µL/min/mg |
| CC(C)(C)n1ncc(C(=O)N[C@@H](Cc2ccc(OC(F)(F)F)c(Cl)c2)C(=O)NC2(C#N)CC2)n1 | < 10 µL/min/mg |

Tested on: not listed separately
Experiment: Intrinsic clearance in mouse liver microsomes at 2 uM after 30 mins in presence of NADPH by LC-MS/MS method
Format: ADME, microsome
Conditions: read-out: CLH

| SMILES | microsomal CLint at 2 µM |
| --- | --- |
| Cn1ncc(C(=O)N[C@@H](Cc2ccc(OC(F)(F)F)c(Cl)c2)C(=O)NC2(C#N)CC2)n1 | < 10 µL/min/mg |
| CC(C)(C)n1ncc(C(=O)N[C@@H](Cc2ccc(OC(F)(F)F)c(Cl)c2)C(=O)NC2(C#N)CC2)n1 | 17 µL/min/mg |

Tested on: not listed separately
Experiment: Permeability of the compound after 15 hrs by PAMPA
Format: physicochemical
Conditions: read-out: permeability

| SMILES | Papp at 15 h |
| --- | --- |
| Cn1ncc(C(=O)N[C@@H](Cc2ccc(OC(F)(F)F)c(Cl)c2)C(=O)NC2(C#N)CC2)n1 | 0.12 ×10⁻⁶ cm/s |
| CC(C)(C)n1ncc(C(=O)N[C@@H](Cc2ccc(OC(F)(F)F)c(Cl)c2)C(=O)NC2(C#N)CC2)n1 | 2.86 ×10⁻⁶ cm/s |

Target: Cytochrome P450 3A4 (Homo sapiens, UniProt P08684)
Experiment: Inhibition of CYP3A4 in human liver microsomes using DBF as substrate by fluorescence assay
Format: ADME
Conditions: not given
How it was run: (§1)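 Human liver microsomes with CYP-selective substrate metabolism reactions for 2C9, 2D6 and 3A4.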

Cytochrome P450 3A4, sequence (P08684 whole entry): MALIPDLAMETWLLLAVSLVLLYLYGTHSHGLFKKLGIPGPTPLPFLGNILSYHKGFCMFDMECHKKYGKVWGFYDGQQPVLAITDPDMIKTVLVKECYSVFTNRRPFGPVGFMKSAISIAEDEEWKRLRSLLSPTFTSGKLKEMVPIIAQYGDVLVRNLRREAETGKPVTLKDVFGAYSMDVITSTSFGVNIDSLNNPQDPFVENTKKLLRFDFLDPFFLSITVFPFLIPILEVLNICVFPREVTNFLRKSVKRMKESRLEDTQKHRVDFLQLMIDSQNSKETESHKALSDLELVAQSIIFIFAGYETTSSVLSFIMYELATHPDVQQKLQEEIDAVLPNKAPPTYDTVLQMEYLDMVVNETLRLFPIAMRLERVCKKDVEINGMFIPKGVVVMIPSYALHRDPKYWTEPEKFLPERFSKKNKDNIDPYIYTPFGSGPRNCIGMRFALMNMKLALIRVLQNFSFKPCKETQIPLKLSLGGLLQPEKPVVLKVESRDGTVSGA

| SMILES | IC50 |
| --- | --- |
| Cn1ncc(C(=O)N[C@@H](Cc2ccc(OC(F)(F)F)c(Cl)c2)C(=O)NC2(C#N)CC2)n1 | > 50 µM |
| CC(C)(C)n1ncc(C(=O)N[C@@H](Cc2ccc(OC(F)(F)F)c(Cl)c2)C(=O)NC2(C#N)CC2)n1 | > 50 µM |

Target: Cytochrome P450 2D6 (Homo sapiens, UniProt P10635)
Experiment: Inhibition of CYP2D6 in human liver microsomes using AMMC as substrate by fluorescence assay
Format: ADME
Conditions: not given
How it was run: as §1

Cytochrome P450 2D6, sequence (P10635 whole entry): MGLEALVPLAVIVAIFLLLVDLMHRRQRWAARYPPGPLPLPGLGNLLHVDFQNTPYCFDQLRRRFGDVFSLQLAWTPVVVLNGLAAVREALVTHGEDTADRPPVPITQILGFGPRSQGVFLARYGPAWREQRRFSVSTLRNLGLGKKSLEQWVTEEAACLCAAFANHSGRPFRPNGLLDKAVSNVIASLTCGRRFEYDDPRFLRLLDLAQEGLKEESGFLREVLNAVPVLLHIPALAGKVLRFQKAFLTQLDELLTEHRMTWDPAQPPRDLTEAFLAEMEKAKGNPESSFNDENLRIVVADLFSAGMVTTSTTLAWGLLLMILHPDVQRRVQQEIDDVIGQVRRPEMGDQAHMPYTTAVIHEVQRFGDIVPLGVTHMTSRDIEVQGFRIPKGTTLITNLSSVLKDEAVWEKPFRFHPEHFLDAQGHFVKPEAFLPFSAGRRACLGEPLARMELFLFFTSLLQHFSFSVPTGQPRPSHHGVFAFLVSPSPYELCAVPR

| SMILES | IC50 |
| --- | --- |
| Cn1ncc(C(=O)N[C@@H](Cc2ccc(OC(F)(F)F)c(Cl)c2)C(=O)NC2(C#N)CC2)n1 | 6 µM |
| CC(C)(C)n1ncc(C(=O)N[C@@H](Cc2ccc(OC(F)(F)F)c(Cl)c2)C(=O)NC2(C#N)CC2)n1 | 0.5 µM |

Target: Cytochrome P450 2C9 (Homo sapiens, UniProt P11712)
Experiment: Inhibition of CYP2C9 in human liver microsomes using MFC as substrate by fluorescence assay
Format: ADME
Conditions: not given
How it was run: as §1

Cytochrome P450 2C9, sequence (P11712 whole entry): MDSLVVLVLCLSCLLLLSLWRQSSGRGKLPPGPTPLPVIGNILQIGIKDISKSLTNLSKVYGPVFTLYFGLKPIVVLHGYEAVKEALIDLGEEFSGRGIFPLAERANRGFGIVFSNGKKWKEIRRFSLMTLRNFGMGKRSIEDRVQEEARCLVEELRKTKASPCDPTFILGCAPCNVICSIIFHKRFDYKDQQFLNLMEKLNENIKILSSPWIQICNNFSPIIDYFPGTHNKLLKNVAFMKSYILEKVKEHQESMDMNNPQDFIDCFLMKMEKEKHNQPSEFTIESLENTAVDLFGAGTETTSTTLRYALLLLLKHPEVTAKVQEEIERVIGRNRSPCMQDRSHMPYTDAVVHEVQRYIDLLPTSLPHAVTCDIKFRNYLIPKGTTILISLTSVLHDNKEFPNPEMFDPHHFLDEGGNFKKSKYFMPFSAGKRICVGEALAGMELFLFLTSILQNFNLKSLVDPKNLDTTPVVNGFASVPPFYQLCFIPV

| SMILES | IC50 |
| --- | --- |
| Cn1ncc(C(=O)N[C@@H](Cc2ccc(OC(F)(F)F)c(Cl)c2)C(=O)NC2(C#N)CC2)n1 | > 50 µM |
| CC(C)(C)n1ncc(C(=O)N[C@@H](Cc2ccc(OC(F)(F)F)c(Cl)c2)C(=O)NC2(C#N)CC2)n1 | 5 µM |

Tested on: not listed separately
Experiment: Half life in C57BL/6J mouse at 1.5 mg/kg, iv as bolus dose by LC-MS/MS analysis
Format: ADME, organism-based
Conditions: in vivo
How it was run: (§2)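 Mice given single i.v. dose in N-methylpyrrolidinone / 40% (v/v) aqueous hydroxypropyl-γ-cyclodextrin (30/70 v/v). Blood into K₂EDTA at 5 min, 15 min, 30 min, 1, 2, 4, 8 h, sublingually or by terminal cardiac puncture under isoflurane. Plasma spun at 3000 × g, 5 min, 4 °C, stored at -20 °C. Plasma levels by LC–MS/MS; parameters by non-compartmental analysis.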

| SMILES | half-life |
| --- | --- |
| Cn1ncc(C(=O)N[C@@H](Cc2ccc(OC(F)(F)F)c(Cl)c2)C(=O)NC2(C#N)CC2)n1 | 1.52 h |

Tested on: not listed separately
Experiment: Clearance in C57BL/6J mouse at 1.5 mg/kg, iv as bolus dose by LC-MS/MS analysis
Format: ADME, organism-based
Conditions: in vivo
How it was run: as §2

| SMILES | clearance |
| --- | --- |
| Cn1ncc(C(=O)N[C@@H](Cc2ccc(OC(F)(F)F)c(Cl)c2)C(=O)NC2(C#N)CC2)n1 | 22.8 mL/min/kg |

Tested on: not listed separately
Experiment: Volume of distribution at steady state in C57BL/6J mouse at 1.5 mg/kg, iv as bolus dose by LC-MS/MS analysis
Format: ADME, organism-based
Conditions: in vivo, read-out: Vdss
How it was run: as §2

| SMILES | Vd |
| --- | --- |
| Cn1ncc(C(=O)N[C@@H](Cc2ccc(OC(F)(F)F)c(Cl)c2)C(=O)NC2(C#N)CC2)n1 | 2.7 L/kg |

Tested on: not listed separately
Experiment: Unbound fraction in human plasma
Format: ADME, cell-free
Conditions: not given

| SMILES | fraction unbound |
| --- | --- |
| Cn1ncc(C(=O)N[C@@H](Cc2ccc(OC(F)(F)F)c(Cl)c2)C(=O)NC2(C#N)CC2)n1 | 0.226 |

Tested on: not listed separately
Experiment: Half life in C57BL/6J mouse at 1.3 mg/kg, iv as bolus dose by LC-MS/MS analysis
Format: ADME, organism-based
Conditions: in vivo
How it was run: (§3)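 Mice received intravenous compound in N-methylpyrrolidinone / 40% aqueous hydroxypropyl-γ-cyclodextrin (30/70). Blood was drawn into K₂EDTA at 5 min, 15 min, 30 min, 1, 2, 4 and 8 h, and plasma was separated at 3000 × g for 5 min at 4 °C and stored at -20 °C. Plasma levels were measured by LC–MS/MS, and parameters derived by non-compartmental analysis.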

| SMILES | half-life |
| --- | --- |
| CC(C)(C)n1ncc(C(=O)N[C@@H](Cc2ccc(OC(F)(F)F)c(Cl)c2)C(=O)NC2(C#N)CC2)n1 | 1.3 h |

Tested on: not listed separately
Experiment: Clearance in C57BL/6J mouse at 1.3 mg/kg, iv as bolus dose by LC-MS/MS analysis
Format: ADME, organism-based
Conditions: in vivo
How it was run: as §3

| SMILES | clearance |
| --- | --- |
| CC(C)(C)n1ncc(C(=O)N[C@@H](Cc2ccc(OC(F)(F)F)c(Cl)c2)C(=O)NC2(C#N)CC2)n1 | 17 mL/min/kg |

Tested on: not listed separately
Experiment: Volume of distribution at steady state in C57BL/6J mouse at 1.3 mg/kg, iv as bolus dose by LC-MS/MS analysis
Format: ADME, organism-based
Conditions: in vivo, read-out: Vdss
How it was run: as §3

| SMILES | Vd |
| --- | --- |
| CC(C)(C)n1ncc(C(=O)N[C@@H](Cc2ccc(OC(F)(F)F)c(Cl)c2)C(=O)NC2(C#N)CC2)n1 | 1.7 L/kg |

Tested on: Trypanosoma brucei rhodesiense
Experiment: Antitrypanosomal activity against bloodstream form of Trypanosoma brucei rhodesiense STIB 900 infected in NMRI mouse assessed as reduction of parasitemia at 50 mg/kg, po administered for 3 consecutive days starting 1 day post infection measured at 24 hrs post last dose relative to control
Format: functional
Design: scale not given: the % may be the effect or the level left
Conditions: not given
How it was run: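 Female mice infected with STIB900 were dosed orally at 50 mg/kg/day on three consecutive days, starting 1 day post-infection. Compound was in 100% DMSO diluted 10-fold in distilled water, given at 0.1 mL/10 g. Tail-blood parasitaemia was measured 24 h after the last dose versus 4 untreated infected controls. Values are means of 2 mice.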

| SMILES | Activity |
| --- | --- |
| Cn1ncc(C(=O)N[C@@H](Cc2ccc(OC(F)(F)F)c(Cl)c2)C(=O)NC2(C#N)CC2)n1 | 53.6% |

Tested on: not listed separately
Experiment: Selectivity index, ratio of IC50 for rat L6 cells to IC50 for bloodstream form of Trypanosoma brucei rhodesiense STIB 900
Format: toxicity
Conditions: read-out: Ratio IC50
How it was run: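 Ratio of L-6 rat skeletal myoblast IC50 to T. b. rhodesiense STIB 900 bloodstream trypomastigote IC50, both from Alamar Blue growth-inhibition assays. Each IC50 is the mean of at least 2 measurements.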

| SMILES | selectivity ratio |
| --- | --- |
| CC(C)(C)n1ncc(C(=O)N[C@@H](Cc2ccc(OC(F)(F)F)c(Cl)c2)C(=O)NC2(C#N)CC2)n1 | 1900 |
